Screening data: PubChem BioAssay, several laboratories
T cell HTS: T cell immune modulators affecting CD8 T cell-vesicle binding. 2C CD8+ T cell-vesicle binding, flow cytometry; hits give low values. response (vesicle binding), % at 7 µM. 330,000 compounds, 0.068% hits;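 active = response, share of CD8 T cells binding vesicles, and their 90th percentile fluorescence all below set limits, cut at about 80% in these data, passing the limit was not always enough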;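 also: values below 100% mean blocked vesicle binding to the CD8+ T cells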
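Assay system – 2C mouse CD8+ T cells · Also added – QL9-loaded Drosophila micro-vesicles · Timing – Cell–vesicle co-incubation 1.5 h at 37 °C, staining 20 min on ice · Signal – flow cytometry of vesicle-bound cells · Measure – percent CD8+ FL2 mean versus row control · Controls – Peptide-free naked vesicles (low) and QL9 vesicles with 0.7% DMSO vehicle (high)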
NTR1 ag: activates human neurotensin receptor 1; P30989; NTR1-U2OS beta-arrestin-GFP spot imaging, agonist mode; activation, % at 20 µM; 330,000 compounds, 0.17% hits; AID 493036;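 active = activation at or above 40% of the spot to cytoplasm intensity ratio, with at least 20 cells analyzed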;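 also: 0% = DMSO without peptide and 100% = 100 nM NTR1 peptide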
Target sequence (P30989 whole entry, looked up): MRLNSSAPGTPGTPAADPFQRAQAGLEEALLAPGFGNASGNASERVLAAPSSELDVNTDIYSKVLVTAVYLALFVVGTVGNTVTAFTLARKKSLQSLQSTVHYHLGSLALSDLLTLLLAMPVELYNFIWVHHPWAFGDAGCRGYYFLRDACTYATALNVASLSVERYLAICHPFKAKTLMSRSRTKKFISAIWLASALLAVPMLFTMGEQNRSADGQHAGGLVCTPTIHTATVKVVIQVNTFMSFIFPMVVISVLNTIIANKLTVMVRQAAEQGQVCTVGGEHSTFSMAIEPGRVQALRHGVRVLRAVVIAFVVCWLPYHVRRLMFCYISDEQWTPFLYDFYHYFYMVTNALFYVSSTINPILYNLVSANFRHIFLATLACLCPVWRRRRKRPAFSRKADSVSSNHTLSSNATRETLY
beta cell repl: induces beta-cell replication in MIN6 cells; MIN6 cells proliferation, ATPlite luminescence, 48 h; cells starved in 0.2% serum; 100% = growth in 10% serum; proliferation, % at 10 µM; 330,000 compounds, 0.29% hits; AID 2380;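 active = compounds whose signal lies at least 3.5 SD above the mean of all wells on their plate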;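 also: 0% = DMSO-treated cells in low-serum medium and 100% = 10% serum control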
Xi reactivation: reactivates the inactive X chromosome in mouse fibroblasts; 360,000 compounds, 0.055% hits; XiGFP mouse fibroblasts, % GFP-positive cells imaging, 3 d; cells co-treated with 5-aza-dC sensitizer; scaled so ellipticine positive control = 100%; activation, % at 7.58 µM;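 active = mean normalized replicate activation at least 10% and every replicate at or above 10%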;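 also: 0% = median of on-plate neutral control wells and 100% = ellipticine 6 µM median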
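System: 68-5-11 XiGFP fibroblast line | Buffer or medium: DMEM containing 5-aza-dC | Compound: Single point | Times: Compounds 3 days, fix/stain 15 min at room temperature | Benchmarks: Positive control ellipticine, 6 µM final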
Arrestin-AP2 inh: inhibitors of human beta-arrestin and AP2 interaction. FITC-arrestin peptide / GST-AP2 beads, flow cytometry; AP2 beta2 appendage carries R879A mutation. inhibition, % at 10 µM. 340,000 compounds, 0.31% hits. AID 504490;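 active = inhibition above a set limit, near 3 SD of compounds lacking own fluorescence, cut at about 54% in these data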;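 also: plate controls were DMSO wells for no effect and 5 µM unlabelled arrestin peptide for full effect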
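System: GST-AP2 R879A glutathione beads | Also added: FITC-arrestin peptide, 50 nM | Times: 12 min plus 1 h, RT | Signal: Bead flow cytometry, FITC channel | Buffer or medium: PBS with 0.05% Tween 20 and 0.1% BSA | Read-out basis: Percent drop in bead-associated FITC signal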
V-ATPase pH: yeast V-ATPase proton transport regulation by pHLuorin; response, % at 10 µM; 350,000 compounds, 0.37% hits; S. cerevisiae, pHLuorin cytosolic pH fluorescence; AID 504577; in the data active = response mostly above about 7.3%, no sharp cut-off; inactive = mostly below about 5.4%; also: actives read high
VATPase regulator: regulators of yeast V-ATPase proton transport. S. cerevisiae pHLuorin cytosolic pH. 980 compounds, 2% hits. response, % at 10 µM. shares compounds with V-ATPase pH; in the data active = response above about 24%;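 also: plate controls were vehicle wells for no effect and positive control wells for full effect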
An asterisk follows results filed as active; i = inactive; / = no result shown. Only some compounds are listed: those with a hit (about 0.89% of all), similar ones and a draw of the others.

SMILES	T cell HTS	NTR1 ag	beta cell repl	Xi reactivation	Arrestin-AP2 inh	V-ATPase pH	VATPase regulator
COc1ccc(C(=O)Nc2ccc(S(=O)(=O)Nc3nccc(C)n3)cc2)cc1	281.2	0.3	-0.5	0.0	-5.3	1.5	/
Cc1ccc(S(=O)(=O)N2CCN(C(=O)c3cccc(F)c3)CC2)cc1	123.5	-0.5	-1.6	/	24.6	-1.4	/
Cc1noc(C)c1NC(=O)Nc1ccc2c(c1)C(=O)N([C@H](C)CO)C[C@@H](C)[C@@H](CN(C)C(=O)Nc1ccccc1)O2	/	/	/	-0.1	/	/	/
O=C1ON=C(c2ccccc2)/C1=C/c1ccc(O)c(O)c1	285.8	27.7	-2.4	0.1	4.8	-0.7	/
C[C@H](CO)N1C[C@H](C)[C@@H](CN(C)S(=O)(=O)c2ccc(C#N)cc2)OCc2cnnn2CCCC1=O	/	/	/	0.2	/	4.1*	1.7
O=C(Cc1n[nH]c(=O)c2ccccc12)OCC(=O)c1ccc2c(c1)OCCO2	546.8	-0.8	-5.1	/	27.8	12.1*	-1.5
CC(Oc1cc2oc(=O)cc(-c3ccccc3)c2cc1Cl)C(=O)NCC1CCC(C(=O)O)CC1 (centres undefined)	627.9	0.5	0.8	/	3.6	-1.5	/
Nc1nc2ccc([N+](=O)[O-])cc2[nH]1	113.4	-1.6	-0.4	0.0	0.1	2.4	/
CNC[C@H]1Oc2cc(-c3ccccc3F)ccc2S(=O)(=O)N([C@@H](C)CO)C[C@@H]1C	/	/	/	0.1	/	/	/
C=CCn1c(SCC(=O)Nc2cc(C)c(Cl)cc2OC)nnc1-c1ccco1	410.3	3.2	-2.8	/	8.4	4.2	/
C=CCc1ccc(OCCOCCN(C)C)c(OC)c1	167.2	-1.5	0.4	/	1.6	12.4*	-0.6
CCCCNC(=O)COC(=O)CCC(=O)c1ccc(F)cc1	179.3	-0.3	-1.3	/	8.9	2.5	2.4
COc1ccc(N2C[C@H](Cc3ccccc3)[C@@H](CC(=O)Nc3ccccc3)C2=O)cc1	/	/	/	0.1	/	-0.8	/
COc1ccc2c(=O)cc(-c3ccccc3F)oc2c1	363.8	1.1	-2.3	0.0	-0.2	5.7*	-0.8
CCOc1ccc(NC(=O)/C(C#N)=C/c2cn(CC(=O)O)c3ccccc23)cc1	268.1	-0.4	-3.9	0.1	3.6	7.1*	-1.5
CCCNC(=O)N1CC2(CCN(Cc3cccnc3)CC2)c2c(n(C)c3cc(OC)ccc23)[C@@H]1CO	/	/	/	0.3	/	/	/
O=[N+]([O-])c1cc(-c2csc(NCCc3nc4cc(Cl)c(N5CCCCC5)cc4n3CCCO)n2)ccc1Cl	799.7	7.5	-7.3	0.0	21.8	10.3*	-3.2
COC(=O)C1=NNC(C(=O)OC)C1c1ccccc1 (centres undefined)	/	/	/	0.2	5.1	16.9*	-0.7
CO[C@@H]1CN(C)C(=O)c2ccc(NC(C)=O)cc2OC[C@H](C)N(C(=O)CC2CC2)C[C@H]1C	/	/	/	-0.3	/	/	/
O=C/C(=C\Nc1ccc(Br)cc1)c1nc2ccccc2o1	323.5	0.2	-2.0	0.0	20.4	8.9*	0.5
CCOc1ccccc1NC(=O)NNC(=O)c1ccc2ccccc2c1	832.7	1.6	0.3	0.2	1.1	12.9*	2.1
CCCCCC(=O)N1C[C@H](n2cc(-c3ccc(F)cc3)nn2)[C@@H](O)C[C@@H]1c1ccc(C)cc1	/	/	/	0.1	/	6.8*	-0.9
O=C(CN(C(=O)c1ccc(Cl)cc1)N1C(=O)C2C3C=CC(C3)C2C1=O)c1cccs1 (centres undefined)	242.3	0.0	-2.7	0.0	-2.4	-0.2	/
COc1cccc(S(=O)(=O)N(C)C[C@@H]2OCc3cnnn3CCCC(=O)N([C@H](C)CO)C[C@@H]2C)c1	/	/	/	0.2	/	7.5*	1.0
CCCN(C)C[C@H]1Oc2cc(C#Cc3ccccc3)ccc2S(=O)(=O)N([C@H](C)CO)C[C@@H]1C	/	/	/	-0.9	/	/	/
SMILES	T cell HTS	NTR1 ag	beta cell repl	Xi reactivation	Arrestin-AP2 inh	V-ATPase pH	VATPase regulator
Cc1cc(C(=O)OCC(=O)Nc2sc3c(c2C#N)CCC(C)C3)c2ccccc2n1 (centres undefined)	132.3	6.6	-0.4	0.3	2.5	12.8*	-2.7
COc1ccc(C(=O)CCC(=O)NC2=NCCS2)cc1	324.2	0.4	-3.2	0.0	-2.7	1.8	-3.5
O=C(NCC1(N2CCCCC2)CCCCC1)c1ccc(S(=O)(=O)N2CCCC2)cc1	550.4	0.7	-0.4	0.2	10.8	7.8*	-6.5
COC(=O)c1ccc(-n2c(C)cc(C(=O)CSc3cccc[n+]3[O-])c2C)cc1	779.5	-0.2	-2.4	0.0	-5.5	11.6*	-0.4
O=C(NCc1ccc(F)cc1)c1ccc2c(c1)S(=O)(=O)c1ccccc1C2=O	411.6	7.8	8.1	0.1	4.4	-3.3	/
O=C(CCC(=O)c1ccc(F)cc1)NCC1(N2CCCCC2)CCCCC1	126.5	-0.9	-4.9	0.0	20.4	-1.1	-1.6
CCCCCCCCNC(=O)/C(C#N)=C/c1ccc2c(c1)OCCO2	172.9	2.0	-5.7	0.1	11.7	3.7	/
CCCC#Cc1ccc([C@@H]2[C@@H](CO)N3C(=O)CN(C(=O)c4cccc(F)c4)C[C@@H]23)cc1	/	/	/	0.1	/	/	/
O=C(Nc1ccc(S(=O)(=O)N2CCCC2)cc1)c1cccs1	203.1	-1.4	-1.4	0.0	3.9	-1.8	/
CN1C(=O)c2cc(NC(=O)c3cccc(F)c3)ccc2OC[C@H]2O[C@H](CC(=O)NCc3ccccc3)CC[C@H]21	/	/	/	0.3	/	/	/
O=C1c2ccccc2C(=O)N1CCCP(=O)(O)CCc1ccccc1	233.4	-1.1	-0.7	/	1.9	-0.2	/
CCc1ccc(Cn2nnc(C(=O)Nc3ccc(OC)cc3OC)c2N)cc1	60.3	3.2	-3.8	0.0	14.1	11.8*	3.8
CCOC(=O)c1nc2ccccc2c(=O)[nH]1	210.3	-1.8	-3.0	0.0	47.7	-1.3	-1.4
Cc1ccnc(NS(=O)(=O)c2ccc(NC(=O)c3ccc(N4C(=O)CCC4=O)cc3)cc2)n1	734.0	-0.2	-0.6	-0.1	12.5	11.6*	3.3
Clc1ccccc1CSC1=NCCCN1	287.4	1.1	-0.3	/	-13.4	0.9	1.2
CCCC#Cc1cnc2c(c1)C(=O)N([C@H](C)CO)C[C@H](C)[C@H](CN(C)C(=O)Nc1ccccc1F)O2	/	/	/	-1.2	/	/	/
C[C@H]1CN([C@@H](C)CO)C(=O)c2cccc(NS(C)(=O)=O)c2O[C@H]1CN(C)C(=O)Nc1ccc(F)cc1	/	/	/	-0.3	/	/	/
COc1ccc(N2C[C@H](CSC)[C@@H](CC(=O)Nc3ccccc3)C2=O)cc1	/	/	/	0.0	/	7.0*	-1.1
CCCCn1c(=O)[nH]c(=O)c2c1nc(-c1cc(Br)c(OCC)c(OC)c1)n2C	693.5	15.0	0.2	0.2	-3.4	2.4	/
COc1ccc(-c2c(-c3ccc(OC)c(F)c3)c3ccccc3n2C)cc1	320.4	4.3	-5.0	-0.1	32.6	21.3*	3.2
Cc1n[nH]c(C)c1CS(=O)(=O)c1ccccc1	346.3	-0.5	-2.8	0.1	-2.8	7.3*	1.3
